{"source": "ChEMBL document CHEMBL1255201", "about": "“A novel arylethynyltriazole acyclonucleoside inhibits proliferation of drug-resistant pancreatic cancer cells” (2010)", "tested_on": "MIA PaCa-2", "test": "Growth inhibition of human MIAPaCa2 cells after 48 hrs by MTT assay", "type": "functional", "in_short": "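Cells seeded at 15,000/well, attached overnight, then medium replaced with fresh medium alone (control) or medium containing compound; 48 h at 37 °C, 5% CO2. Viable cells quantified by MTT colorimetric assay.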"}
{"smiles": "Nc1ccn([C@@H]2O[C@H](CO)[C@@H](O)C2(F)F)c(=O)n1", "note": "[GEMCITABINE]", "values": [{"measurement": "inhibition (INH)", "result": 30, "unit": "%"}]}
